Legend:
Type in all cases: cell-based, human
PDGFR-β = test: PDGFR signaling by Western blot; settings: AHDF preincubated 1 h with 80 µM dynasore, 1 nM PDGF-BB in HBSS (Figure S9)
Summary of the method: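 AHDF primary dermal fibroblasts (passage 8–12, grown in DMEM/10% FBS) were stimulated with 1 nM PDGF-BB ± 10 µM peptide in HBSS. Cells were lysed in Tris pH 7.5 buffer with phosphatase and protease inhibitors, sonicated and boiled. Equal protein was run on 10% SDS-PAGE and blotted to nitrocellulose, blocked in 2% BSA/TBST, and probed overnight at 4°C. Detection used HRP-secondary chemiluminescence, with signal intensity quantified.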

[1] = system: MCF-7 cells expressing GFP-PDGFR-β; test: PDGFR-GFP / TR-dextran co-localization; settings: MCF-7 pre-incubated with 80 µM dynasore 1 h, then 1 nM PDGF-BB
Summary of the method: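 MCF-7 cells expressing GFP-PDGFR-β were pre-incubated 1 h with 80 µM dynasore in serum-free DMEM. They then received TR-dextran plus 1 nM PDGF-BB ± 10 µM peptide in HBSS for 15 min and were imaged by confocal microscopy. Both channel thresholds were set at 70, and >100 cells were scored per condition. Co-localization index = yellow pixels / (yellow + green pixels).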

AHDF [2] = test: TUNEL apoptosis assay under nutrient deprivation; settings: AHDF in HBSS, 3 days of starvation; 1 nM PDGF, 10 µM P12; >800 cells counted, n=6, mean
AHDF [3] = test: cell morphology by phase contrast microscopy under nutrient deprivation; settings: AHDF in HBSS 3 days; 1 nM PDGF, 10 µM P12

Row | Molecule | PDGF-BB stimulated p-Akt signal in the presence of dynasore (PDGFR-β) | PDGF-BB-stimulated internalization of PDGFR-GFP under dynamin inhibition [1] | apoptosis, %TUNEL+ (TUNEL positive/DAPI positive) (AHDF [2]) | cell morphology (AHDF [3])
1 | O=C(N/N=C/c1ccc(O)c(O)c1)c1cc2ccccc2cc1O [dynasore] | inhibition | minimal internalization | – | –
2 | PDGF-BB: platelet-derived growth factor BB, purchased from Invitrogen | – | – | 30% | rounded or shriveled

Source: PMC3961502 (The Journal of investigative dermatology, 2013)
